# According to ChEMBL document CHEMBL4130516, “Immunomodulatory Polyketides from a Phoma-like Fungus Isolated from a Soft Coral” (J Nat Prod, 2017):
# Activity calls are given as the source filed them. No cut-off for these calls is given here.
# Assays:
# A549 = test: Cytotoxicity in human A549 cells assessed as reduction in cell viability at 30 uM incubated for CellTiter-Blue cell viability assay; format: functional, cell-based
# How it was run: (§1)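 Cells were treated with compounds at 30 μM for 48 h at 37 °C in 5% CO2. Media were DMEM + 10% FBS for A549, HCT116 and MCF-7, and MEM for DAOY. Adriamycin was the positive control. Relative viability was read by CellTiter-Blue at 530/590 nm.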
# HCT-116 = test: Cytotoxicity in human HCT116 cells assessed as reduction in cell viability at 30 uM incubated for CellTiter-Blue cell viability assay; format: functional, cell-based; how it was run: as §1
# MCF7 = test: Cytotoxicity in human MCF7 cells assessed as reduction in cell viability at 30 uM incubated for CellTiter-Blue cell viability assay; format: functional, cell-based; how it was run: as §1
# Daoy = test: Cytotoxicity in human DaOY cells assessed as reduction in cell viability at 30 uM incubated for CellTiter-Blue cell viability assay; format: functional, cell-based; how it was run: as §1
# Splenocyte [1] = test: Induction of apoptosis in Con A-stimulated C57BL/6 mouse splenocytes at 3 uM by flow cytometry; format: cell-based
# How it was run: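 C57BL/6 mouse splenocytes (2 × 10^6 cells/mL) were incubated with compounds at 3 μM for 24 h, with Con A (5 μg/mL) as positive control. Cells were washed with PBS and immediately analysed for apoptosis by flow cytometry.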
# Splenocyte [2] = test: Immunomodulatory activity in Con A-stimulated C57BL/6 mouse splenocytes assessed as increase in CD3+T cell proliferation at 3 uM by PE-CD3 staining based flow cytometry; format: functional
# How it was run: (§2)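 C57BL/6 mouse splenocytes, Con A-stimulated (Con A 5 μg/mL as control), were incubated with compounds at 3 μM for 24 h. Cells were stained with PE-CD3, FITC-CD4 and PerCP/Cy5.5-CD8. Flow cytometry gave the percentage of CD3+, CD4+ and CD8+ T cells and the CD4+/CD8+ ratio. Values are means ± SD, n = 3.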
# Splenocyte [3] = test: Immunomodulatory activity in C57BL/6 mouse splenocytes assessed as increase in CD3+T cell proliferation at 3 uM by PE-CD3 staining based flow cytometry; format: functional
# Splenocyte [4] = test: Immunomodulatory activity in Con A-stimulated C57BL/6 mouse splenocytes assessed as increase in ratio of CD4+/[…] cells at 3 uM by PE-CD3 staining based flow cytometry; format: functional, cell-based; how it was run: as §2
Structure (SMILES),Activity (A549),Activity (HCT-116),Activity (MCF7),Activity (Daoy),Activity (Splenocyte [1]),Activity (Splenocyte [2]),Activity (Splenocyte [3]),Activity (Splenocyte [4])
C[C@@]1(O)CC[C@H]2[C@@H](C=C[C@@]3(C)OC(=O)C[C@H](O)[C@]23C)C1,inactive,inactive,inactive,inactive,Non-Toxic,inactive,inactive,Active
C[C@H]1CC[C@H]2C(=C[C@@H](O)[C@@](C)(O)[C@]2(C)C(=O)CCO)C1,inactive,inactive,inactive,inactive,Non-Toxic,inactive,inactive,–
C[C@@]1(O)CC[C@H]2[C@@H](C=C[C@@]3(C)OC(=O)CC[C@]23C)C1,inactive,inactive,inactive,inactive,Non-Toxic,inactive,inactive,–
C[C@H]1CC[C@H]2[C@H](C1)[C@H](Cl)[C@@H](O)[C@@](C)(O)[C@]2(C)C(=O)CCO,inactive,inactive,inactive,inactive,Non-Toxic,inactive,inactive,Active
C[C@H]1CC[C@H]2[C@@H](C=C[C@@](C)(O)[C@]2(C)C(=O)O)C1,inactive,inactive,inactive,inactive,Non-Toxic,Active,Active,–
CC(=O)OCCC(=O)[C@]1(C)[C@H]2CC[C@H](C)C[C@@H]2C=C[C@@]1(C)O,inactive,inactive,inactive,inactive,Non-Toxic,inactive,inactive,Active
CC(=O)[C@@]1(C)C(C)=C[C@H](O)[C@H]2C[C@](C)(O)CC[C@@H]21,inactive,inactive,inactive,inactive,Non-Toxic,–,–,Active
C[C@@]1(O)CC[C@H]2[C@@H](C=C[C@]3(C)OCC[C@H](O)[C@]23C)C1,inactive,inactive,inactive,inactive,Non-Toxic,inactive,inactive,–
CC(=O)[C@]1(C)[C@H]2CC[C@H](C)C[C@@H]2[C@H](Cl)[C@@H](O)[C@@]1(C)O,inactive,inactive,inactive,inactive,Non-Toxic,–,–,–
CC(=O)[C@]1(C)[C@H]2CC[C@@](C)(O)C[C@@H]2C=C[C@@]1(C)O,inactive,inactive,inactive,inactive,Non-Toxic,inactive,inactive,–
C[C@H]1CC[C@H]2[C@H](C1)[C@@H](O)[C@@H]1O/C(=C\C=O)[C@@]2(C)[C@]1(C)O,inactive,inactive,inactive,inactive,Non-Toxic,–,–,–
C[C@@]1(O)CC[C@H]2[C@H](C1)[C@@H]1O[C@@H]1[C@@]1(C)OC(=O)CC[C@]21C,inactive,inactive,inactive,inactive,Non-Toxic,–,–,–
C[C@H]1CC[C@H]2[C@@H](C=C[C@@](C)(O)[C@]2(C)C(=O)CCO)C1,inactive,inactive,inactive,inactive,Non-Toxic,Active,Active,–
CC(=O)OCCC(=O)[C@]1(C)[C@H]2CC[C@H](C)C[C@@H]2[C@H](Cl)[C@@H](O)[C@@]1(C)O,inactive,inactive,inactive,inactive,Non-Toxic,–,–,–
CC(=O)OCCC(=O)[C@]1(C)[C@H]2CC[C@@](C)(O)C[C@@H]2C=C[C@@]1(C)O,inactive,inactive,inactive,inactive,Non-Toxic,–,–,–
C[C@@]1(O)CC[C@H]2[C@](O)(C1)[C@@H]1O[C@@H]1[C@@]1(C)OC(=O)CC[C@]21C,inactive,inactive,inactive,inactive,Non-Toxic,Active,Active,–
